Assay results reported in ChEMBL document CHEMBL1137631, “Artemisinin-resistant mutants of Toxoplasma gondii have altered calcium homeostasis” (Antimicrob Agents Chemother, 2007).
Active and inactive are the calls of the source. The rule behind the calls is not given here.

Experiments:
Format in all cases: functional, organism-based
Toxoplasma gondii [1] = assay: Antiparasitic activity against artemisinin-resistant Toxoplasma gondii KN200-6 infected in HFF cells after 72 hrs by beta-galactosidase reporter gene assay
Outline: (§1)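 Tachyzoites inoculated into HFF monolayers, quadruplicate wells per sample; compounds 10 nM to 100 μM for 3 days at 37°C. Monolayers lysed 10 min at 50°C (HEPES pH 8.0, Triton X-100, DTT), then phosphate buffer pH 7.3 added, chlorophenol red-β-D-galactopyranoside substrate, A570 read.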

Toxoplasma gondii [2] = assay: Antiparasitic activity against artemisinin-resistant Toxoplasma gondii STL500-10A infected in HFF cells after 72 hrs by beta-galactosidase reporter gene assay; outline: as §1
Toxoplasma gondii [3] = assay: Antiparasitic activity against artemisinin-resistant Toxoplasma gondii KN200-1 infected in HFF cells after 72 hrs by beta-galactosidase reporter gene assay; outline: as §1
Toxoplasma gondii [4] = assay: Increase in intracellular calcium level in artemisinin-resistant Toxoplasma gondii KN200-6 at 20 uM by fura-2-AM dye based fluorimetric method
Outline: (§2)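 Freshly harvested tachyzoites loaded with 5.2 μM fura-2-AM in HEPES-buffered saline pH 7.4 plus 1.5% sucrose, 30 min at 26°C, washed; 2×10^7 cells/ml, room temperature, no extracellular calcium (1 mM EGTA). Excitation 340/380 nm, emission 510 nm; [Ca2+]i calibrated with Ca2+-EGTA buffers after background subtraction; three independent experiments.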

Toxoplasma gondii [5] = assay: Increase in intracellular calcium level in artemisinin-resistant Toxoplasma gondii STL500-10A at 20 uM by fura-2-AM dye based fluorimetric method; outline: as §2
Toxoplasma gondii [6] = assay: Increase in intracellular calcium level in artemisinin-resistant Toxoplasma gondii KN200-1 at 20 uM by fura-2-AM dye based fluorimetric method; outline: as §2
Toxoplasma gondii [7] = assay: Increase in intracellular calcium level in Toxoplasma gondii ATCC 50839 at 20 uM by fura-2-AM dye based fluorimetric method; outline: as §2
Toxoplasma gondii [8] = assay: Antiparasitic activity against Toxoplasma gondii ATCC 50839 infected in HFF cells after 72 hrs by beta-galactosidase reporter gene assay; outline: as §1
Toxoplasma gondii [9] = assay: Induction of […] MIC2 protein secretion in artemisinin-resistant Toxoplasma gondii A2
Toxoplasma gondii [10] = assay: Increase in intracellular calcium level in artemisinin-resistant Toxoplasma gondii STL500-10A at 1 uM by fura-2-AM dye based fluorimetric method in presence of extracellular calcium
Outline: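 Freshly harvested tachyzoites loaded with 5.2 μM fura-2-AM in HEPES-buffered saline pH 7.4 plus 1.5% sucrose, 30 min at 26°C, washed; 2×10^7 cells/ml, room temperature, 1 mM extracellular CaCl2. 340/380 nm excitation ratio, 510 nm emission; [Ca2+]i calibrated with Ca2+-EGTA buffers; three independent experiments.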

Toxoplasma gondii [11] = assay: Induction of […] MIC2 protein secretion in artemisinin-resistant Toxoplasma gondii KN200-6 at 10 uM treated for 10 mins by Western blot
Outline: (§3)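 Freshly egressed parasites in DMEM/HEPES with 3% FBS, treated 10 min at 18°C (1% ethanol vehicle), then 2 min at 37°C to secrete, chilled, centrifuged at 400 × g. Supernatant and pellet resolved by 15% SDS-PAGE, Western blotted with rabbit anti-MIC2 (1:10,000) and anti-β-galactosidase (1:300) antibodies.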

Toxoplasma gondii [12] = assay: Induction of […] MIC2 protein secretion in artemisinin-resistant Toxoplasma gondii STL500-10A at 10 uM treated for 10 mins by Western blot; outline: as §3
Toxoplasma gondii [13] = assay: Induction of […] MIC2 protein secretion in artemisinin-resistant Toxoplasma gondii KN200-1 at 10 uM treated for 10 mins by Western blot; outline: as §3
Toxoplasma gondii [14] = assay: Increase in intracellular calcium level in artemisinin-resistant Toxoplasma gondii KN200-1 at 1 uM by fura-2-AM dye based fluorimetric method; outline: as §2
Toxoplasma gondii [15] = assay: Increase in intracellular calcium level in artemisinin-resistant Toxoplasma gondii KN200-6 at 1 uM by fura-2-AM dye based fluorimetric method; outline: as §2
Toxoplasma gondii [16] = assay: Increase in intracellular calcium level in Toxoplasma gondii ATCC 50839 at 1 uM by fura-2-AM dye based fluorimetric method; outline: as §2
Toxoplasma gondii [17] = assay: Induction of […] MIC2 protein secretion in Toxoplasma gondii ATCC 50839 at 10 uM treated for 10 mins by Western blot; outline: as §3
Toxoplasma gondii [18] = assay: Increase in intracellular calcium level in artemisinin-resistant Toxoplasma gondii STL500-10A at 1 uM by fura-2-AM dye based fluorimetric method; outline: as §2
[19] = Toxoplasma gondii, KN200-6, HFF, 72 h, read-out: EC50
[20] = Toxoplasma gondii, STL500-10A, HFF, 72 h, read-out: EC50
[21] = Toxoplasma gondii, KN200-1, HFF, 72 h, read-out: EC50
[22] = Toxoplasma gondii, ATCC 50839, HFF, 72 h, read-out: EC50

## C[C@@H]1CC[C@H]2[C@H](C)CO[C@@H]3O[C@@]4(C)CC[C@@H]1[C@]32OO4 [9-EPI-10-DEOXOARTEMISININ]
Toxoplasma gondii [1]; hff
  EC50: Active
Toxoplasma gondii [2]; hff
  EC50: Active
Toxoplasma gondii [3]; hff
  EC50: Active

## C[C@@H]1CC[C@H]2[C@@H](C)C(=O)O[C@@H]3O[C@@]4(C)CC[C@@H]1[C@]32OO4 [ARTEMISININ]
Toxoplasma gondii [4]
  Activity: Active
Toxoplasma gondii [5]
  Activity: Active
Toxoplasma gondii [6]
  Activity: Active
Toxoplasma gondii [1]; Toxoplasma gondii, KN200-6, HFF, 72 h
  EC90: 8.55 µM
Toxoplasma gondii [1]; [19]
  EC50: 1.51 µM
Toxoplasma gondii [2]; Toxoplasma gondii, STL500-10A, HFF, 72 h
  EC90: 4.77 µM
Toxoplasma gondii [2]; [20]
  EC50: 1.8 µM
Toxoplasma gondii [3]; Toxoplasma gondii, KN200-1, HFF, 72 h
  EC90: 6.85 µM
Toxoplasma gondii [3]; [21]
  EC50: 1.73 µM
Toxoplasma gondii [7]
  Activity: Active
Toxoplasma gondii [8]; Toxoplasma gondii, ATCC 50839, HFF, 72 h
  EC90: 1.24 µM
Toxoplasma gondii [8]; [22]
  EC50: 0.8 µM
Toxoplasma gondii [9]
  Activity: inactive

## O=c1[nH]c(=O)n([C@H]2C[C@H](O)[C@@H](CO)O2)cc1F [FLOXURIDINE]
Toxoplasma gondii [1]; [19]
  EC50: 1.19 µM
Toxoplasma gondii [2]; [20]
  EC50: 0.96 µM
Toxoplasma gondii [3]; [21]
  EC50: 1.13 µM
Toxoplasma gondii [8]; [22]
  EC50: 0.91 µM

## C[C@@H]1CC[C@H]2[C@@H](C)C(=O)O[C@@H]3O[C@@]4(C)CC[C@@H]1[C@]32O4 [DEOXYARTEMISININ]
Toxoplasma gondii [1]; hff
  EC50: Not Active
Toxoplasma gondii [2]; hff
  EC50: Not Active
Toxoplasma gondii [3]; hff
  EC50: Not Active
Toxoplasma gondii [8]; hff
  EC50: Not Active

## CCc1nc(N)nc(N)c1-c1ccc(Cl)cc1 [PYRIMETHAMINE]
Toxoplasma gondii [1]; [19]
  EC50: 0.27 µM
Toxoplasma gondii [2]; [20]
  EC50: 0.24 µM
Toxoplasma gondii [3]; [21]
  EC50: 0.29 µM
Toxoplasma gondii [8]; [22]
  EC50: 0.21 µM

## C/C=C(/C)C(=O)O[C@H]1C(C)=C2[C@H]([C@@H]1OC(=O)CCCCCCC)[C@@](C)(OC(C)=O)C[C@H](OC(=O)CCC)[C@@]1(O)[C@H]2OC(=O)[C@@]1(C)O
Toxoplasma gondii [10]
  Activity: Active
Toxoplasma gondii [11]
  Activity: Active
Toxoplasma gondii [12]
  Activity: Active
Toxoplasma gondii [13]
  Activity: Active
Toxoplasma gondii [14]
  Activity: Active
Toxoplasma gondii [15]
  Activity: Active
Toxoplasma gondii [16]
  Activity: Active
Toxoplasma gondii [17]
  Activity: Active
Toxoplasma gondii [9]
  Activity: Active
Toxoplasma gondii [18]
  Activity: Active

## C[C@H]1[C@H](N2CCS(=O)(=O)CC2)O[C@@H]2O[C@@]3(C)CC[C@H]4[C@H](C)CC[C@@H]1[C@@]24OO3 [ARTEMIFONE]
Toxoplasma gondii [8]; [22]
  EC50: 0.03 µM
